# Experimental data: ChEMBL document CHEMBL3272253, “Relationship of molecular structure to in vivo scintigraphic distribution patterns of carbon-11 labeled compounds. 3. (11C)Hydantoins” (J Med Chem, 1976)
# Tests used:
# Type in all cases: ADME, organism-based, Canis lupus familiaris
# Settings in all cases: in vivo; call rule not given here
# [1] = Drug level in iv dosed dog lung by gamma-scintillation counting analysis
# Summary of the method: (§1)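 Carbon-11-labeled hydantoin, 1–59 mCi of final product, dissolved in 1–1.5% aqueous NaOH and given iv to dogs. Distribution imaged serially for up to 2 hr or more with a scintillation camera fitted with a pinhole collimator (1-cm hyperbolic aperture), with whole-body scintiphotos at about 5 and 30 min. Readout is qualitative to semiquantitative; no coincidence imaging.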
# Liver [2] = assay: Drug level in iv dosed dog liver by gamma-scintillation counting analysis; summary of the method: as §1
# Canis familiaris [3] = assay: Drug level in iv dosed dog by gamma-scintillation counting analysis; summary of the method: as §1
# [4] = Drug level in iv dosed dog kidney by gamma-scintillation counting analysis; summary of the method: as §1
# [5] = Drug excretion in iv dosed dog urine by gamma-scintillation counting analysis; summary of the method: as §1
# Brain = assay: Drug level in iv dosed dog brain after 5 to 30 mins by gamma-scintillation counting analysis; summary of the method: as §1
# [6] = Drug excretion in iv dosed dog bile after 5 to 30 mins by gamma-scintillation counting analysis; summary of the method: as §1
# Canis familiaris [7] = assay: Drug level in iv dosed dog after 5 to 30 mins by gamma-scintillation counting analysis; summary of the method: as §1
# [8] = Drug level in iv dosed dog lung after 5 to 30 mins by gamma-scintillation counting analysis; summary of the method: as §1
# Liver [9] = assay: Drug level in iv dosed dog liver after 5 to 30 mins by gamma-scintillation counting analysis; summary of the method: as §1
# Nucleic Acid [10] = assay: Ratio of drug level in iv dosed dog brain to temporal muscle after 73 mins by gamma-scintillation counting analysis
# Summary of the method: (§2)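 Dogs were dosed iv with 11C-labeled hydantoin. Tissues and fluids were collected at necropsy 73 or 80 min post-dose and counted at fixed geometry in front of a thallium-activated NaI scintillation detector. Values are cpm/g of tissue divided by cpm/g of temporal muscle.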
# Nucleic Acid [11] = assay: Ratio of drug level in iv dosed dog lung to temporal muscle after 73 mins by gamma-scintillation counting analysis; summary of the method: as §2
# Nucleic Acid [12] = assay: Ratio of drug level in iv dosed dog washed heart to temporal muscle after 73 mins by gamma-scintillation counting analysis
# Summary of the method: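 [11C]-labeled hydantoin, from carrier-free [11C]HCN, given intravenously to dogs. Heart washed and taken at necropsy 73 min after dosing, along with temporal muscle. Tissues were counted at fixed geometry before a thallium-activated NaI scintillation detector. Value is cpm/g washed heart divided by cpm/g temporal muscle.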
# Nucleic Acid [13] = assay: Ratio of drug level in iv dosed dog liver to temporal muscle after 73 mins by gamma-scintillation counting analysis; summary of the method: as §2
# Nucleic Acid [14] = assay: Ratio of drug level in iv dosed dog bile to temporal muscle after 73 mins by gamma-scintillation counting analysis; summary of the method: as §2
# Nucleic Acid [15] = assay: Ratio of drug level in iv dosed dog spleen to temporal muscle after 73 mins by gamma-scintillation counting analysis; summary of the method: as §2
# Nucleic Acid [16] = assay: Ratio of drug level in iv dosed dog stomach to temporal muscle after 73 mins by gamma-scintillation counting analysis; summary of the method: as §2
# Nucleic Acid [17] = assay: Ratio of drug level in iv dosed dog pancreas to temporal muscle after 73 mins by gamma-scintillation counting analysis; summary of the method: as §2
# Nucleic Acid [18] = assay: Ratio of drug level in iv dosed dog kidney to temporal muscle after 73 mins by gamma-scintillation counting analysis; summary of the method: as §2
# Nucleic Acid [19] = assay: Ratio of drug level in iv dosed dog blood to temporal muscle after 73 mins by gamma-scintillation counting analysis; summary of the method: as §2
# Nucleic Acid [20] = assay: Ratio of drug level in iv dosed dog mesenteric fat to temporal muscle after 73 mins by gamma-scintillation counting analysis; summary of the method: as §2
# Nucleic Acid [21] = assay: Ratio of drug level in iv dosed dog urine to temporal muscle after 73 mins by gamma-scintillation counting analysis; summary of the method: as §2
# Nucleic Acid [22] = assay: Ratio of drug level in iv dosed dog cerebrospinal fluid to temporal muscle after 73 mins by gamma-scintillation counting analysis; summary of the method: as §2
# [23] = Drug level in iv dosed dog kidney after 5 to 30 mins by gamma-scintillation counting analysis; summary of the method: as §1
# [24] = Drug excretion in iv dosed dog urine after 5 to 30 mins by gamma-scintillation counting analysis; summary of the method: as §1
# [25] = Drug excretion in iv dosed dog urine after 1 hr by gamma-scintillation counting analysis
# Nucleic Acid [26] = assay: Ratio of drug level in iv dosed dog brain to temporal muscle after 80 mins by gamma-scintillation counting analysis; summary of the method: as §2
# Nucleic Acid [27] = assay: Ratio of drug level in iv dosed dog lung to temporal muscle after 80 mins by gamma-scintillation counting analysis; summary of the method: as §2
# Nucleic Acid [28] = assay: Ratio of drug level in iv dosed dog washed heart to temporal muscle after 80 mins by gamma-scintillation counting analysis
# Summary of the method: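 Dogs received the [11C]-labeled hydantoin intravenously. At necropsy 80 min post-injection, the heart was washed and collected with temporal muscle. Each sample was placed at a fixed position before a thallium-activated NaI scintillation detector. The ratio is cpm/g tissue over cpm/g temporal muscle.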
# Nucleic Acid [29] = assay: Ratio of drug level in iv dosed dog liver to temporal muscle after 80 mins by gamma-scintillation counting analysis; summary of the method: as §2
# Nucleic Acid [30] = assay: Ratio of drug level in iv dosed dog bile to temporal muscle after 80 mins by gamma-scintillation counting analysis; summary of the method: as §2
# Nucleic Acid [31] = assay: Ratio of drug level in iv dosed dog spleen to temporal muscle after 80 mins by gamma-scintillation counting analysis; summary of the method: as §2
# Nucleic Acid [32] = assay: Ratio of drug level in iv dosed dog stomach to temporal muscle after 80 mins by gamma-scintillation counting analysis; summary of the method: as §2
# Nucleic Acid [33] = assay: Ratio of drug level in iv dosed dog pancreas to temporal muscle after 80 mins by gamma-scintillation counting analysis; summary of the method: as §2
# Nucleic Acid [34] = assay: Ratio of drug level in iv dosed dog kidney to temporal muscle after 80 mins by gamma-scintillation counting analysis; summary of the method: as §2
# Nucleic Acid [35] = assay: Ratio of drug level in iv dosed dog blood to temporal muscle after 80 mins by gamma-scintillation counting analysis; summary of the method: as §2
# Nucleic Acid [36] = assay: Ratio of drug level in iv dosed dog mesenteric fat to temporal muscle after 80 mins by gamma-scintillation counting analysis; summary of the method: as §2
structure (smiles),measurement,setting,value
CCCC1(CCC)NC(=O)N[11C]1=O,Drug uptake,[1],Active
same,Drug uptake,Liver [2],Active
same,Drug uptake,Canis familiaris [3],Active
same,Drug uptake,[4],Active
same,Drug excretion,[5],metabolite_detected
same,Drug uptake,Brain,Not Active
same,Drug excretion,[6],metabolite_notdetected
CCC1(c2ccccc2)NC(=O)N[11C]1=O (stereo not given),Drug uptake,Canis familiaris [7],Active
same,Drug uptake,[8],Active
same,Drug uptake,Liver [9],Active
same,Ratio,Nucleic Acid [10],1.25
same,Ratio,Nucleic Acid [11],0.75
same,Ratio,Nucleic Acid [12],1
same,Ratio,Nucleic Acid [13],1.33
same,Ratio,Nucleic Acid [14],1.58
same,Ratio,Nucleic Acid [15],1.25
same,Ratio,Nucleic Acid [16],0.92
same,Ratio,Nucleic Acid [17],1.67
same,Ratio,Nucleic Acid [18],1.25
same,Ratio,Nucleic Acid [19],1
same,Ratio,Nucleic Acid [20],0.75
same,Ratio,Nucleic Acid [21],0.67
same,Ratio,Nucleic Acid [22],2.67
O=C(O)CCC1(c2ccccc2)NC(=O)N[11C]1=O (stereo not given),Drug uptake,Canis familiaris [7],Active
same,Drug uptake,[23],Active
same,Drug excretion,[24],metabolite_detected
CCCC1(c2ccccc2)NC(=O)N[11C]1=O (stereo not given),Drug uptake,Canis familiaris [7],Active
O=C1NC(c2ccccc2)[11C](=O)N1 (stereo not given),Drug uptake,Canis familiaris [7],Active
same,Drug excretion,[25],metabolite_detected
same,Ratio,Nucleic Acid [26],0.73
same,Ratio,Nucleic Acid [27],1.05
same,Ratio,Nucleic Acid [28],0.71
same,Ratio,Nucleic Acid [29],2.25
same,Ratio,Nucleic Acid [30],0.83
same,Ratio,Nucleic Acid [31],0.81
same,Ratio,Nucleic Acid [32],0.76
same,Ratio,Nucleic Acid [33],0.63
same,Ratio,Nucleic Acid [34],1.91
same,Ratio,Nucleic Acid [35],0.93
same,Ratio,Nucleic Acid [36],0.25
